≈ marks a conversion by molar mass, not a printed value.
Legend:
Human alphaherpesvirus 1 [1] = test: Evaluated for DNA polymerase inhibition activity against herpes simplex virus-1 (HSV-1); assay type: functional
In short: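 Step II mixture supplied the phosphorylated test material. Step I: compound with HSV-1 thymidine kinase, 4 h, 37 °C. Step II: then HSV-1-infected HeLa crude extract plus GMP kinase, overnight, 30 °C. A 20 μL sample went to a 1 h, 37 °C DNA polymerase assay at pH 8 with activated salmon sperm DNA, 0.05 mM each dNTP ([³H]dTTP) and infected HeLa extract. (NH₄)₂SO₄ 0.1 M was present for the viral enzyme and omitted for the cellular polymerases. Read-out: TCA-precipitable radioactivity.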

Human alphaherpesvirus 1 [2] = test: Efficacy was evaluated against Oraficial HSV-1 infection in mice with lesions administered orally at a dose 12.5 mg/kg per day; Total mice tested 10; assay type: organism-based; parameters: route oral; details: mouse, in vivo, po
In short: (§1)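 HSV-1 strain S inoculated in the orofacial area of mice as previously described. Half-daily doses given by gavage 8 h apart, starting 3 h after infection, for 7 days. On day 7 after infection, mice with lesions per group and average lesion score were recorded (95% confidence interval). Significance was judged against placebo-treated infected mice (p < 0.05).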

Human alphaherpesvirus 1 [3] = test: Efficacy was evaluated against Oraficial HSV-1 infection in mice with lesions administered orally at a dose 50 mg/kg per day; Total mice tested 10; assay type: organism-based; parameters: route oral; details: mouse, in vivo, po; in short: as §1
Human alphaherpesvirus 1 [4] = test: Efficacy was evaluated against Oraficial HSV-1 infection in mice with lesions administered orally at a dose 3.1 mg/kg per day.; assay type: ADME, organism-based; parameters: route oral; details: mouse, in vivo, po; in short: as §1
Human alphaherpesvirus 2 [5] = test: In vitro anti viral activity tested against HSV-2(Curtis) virus on Rabbit kidney cell cultures; 1-3; assay type: functional; details: Human alphaherpesvirus 2, kidney; read-out: ED50 (the source's name)
In short: (§2)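 Confluent primary rabbit kidney monolayers were preincubated with serial drug dilutions in EMEM with 2% fetal calf serum and neomycin. They were then challenged with about 10 TCID50 of HSV-1 Schooler or HSV-2 Curtis and incubated at 37 °C. Cytopathology was scored on day 5. ED50 is the concentration preventing cytopathology in half of the infected cultures.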

Human alphaherpesvirus 1 [6] = test: Efficacy was evaluated against Systemic HSV-1 infection in mice at a daily dose of 50 mg/kg administered orally; Total mice tested 10; assay type: organism-based; parameters: dose 50 mg/kg; details: mouse, in vivo, po
In short: (§3)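 Mixed-sex ICR/Ha mice (10–20 g) were infected intraperitoneally with 50–100 LD50 of HSV-1 Schooler. Oral dosing of 0.1 mL twice daily for 7 days began immediately after infection. Groups were of about 10 mice. Deaths were recorded daily for 15 days, giving survivors/total and mean survival time with 95% CI. Significance was judged against placebo-treated infected mice using transformed survival times.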

Human alphaherpesvirus 1 [7] = test: Efficacy was evaluated against Oraficial HSV-1 infection in mice with lesions administered orally at dose 3.1 mg/kg per day; Total mice tested 10; assay type: ADME, organism-based; parameters: route oral; details: mouse, in vivo, po; in short: as §1
Human alphaherpesvirus 1 [8] = test: Efficacy was evaluated against Systemic HSV-1 infection in mice at a daily dose of 12.5 mg/kg administered orally; Total mice tested 10; assay type: ADME, organism-based; parameters: dose 12.5 mg/kg; details: mouse, in vivo, po; in short: as §3
Human alphaherpesvirus 1 [9] = test: Efficacy was evaluated against Oraficial HSV-1 infection in mice with lesions administered orally at a dose 50 mg/kg per day.; assay type: ADME, organism-based; parameters: route oral; details: mouse, in vivo, po; in short: as §1
Human alphaherpesvirus 1 [10] = test: In vitro anti viral activity tested against HSV-1(Schooler) virus on Rabbit kidney cell cultures; 1-3; assay type: functional; details: Human alphaherpesvirus 1, kidney; read-out: ED50 (the source's name)
In short: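 Confluent primary rabbit kidney monolayers were preincubated with serial drug dilutions in EMEM with 2% fetal calf serum and neomycin. They were then challenged with about 10 TCID50 of […] and incubated at 37 °C. Cytopathology was scored on day 5.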

[11] = system: DNA polymerase (Homo sapiens); test: Evaluated for DNA polymerase inhibition activity against HeLa cells.
Human alphaherpesvirus 1 [12] = test: Efficacy was evaluated against Systemic HSV-1 infection in mice at a daily dose of 3.1 mg/kg administered orally; Total mice tested 10; assay type: ADME, organism-based; parameters: dose 3.1 mg/kg; details: mouse, in vivo, po; in short: as §3
Human alphaherpesvirus 1 [13] = test: Efficacy was evaluated against Systemic HSV-1 infection in mice at a daily dose of 12.5 mg/kg administered orally.; assay type: ADME, organism-based; parameters: dose 12.5 mg/kg; details: mouse, in vivo, po; in short: as §3
Human alphaherpesvirus 1 [14] = test: Efficacy was evaluated against Oraficial HSV-1 infection in mice with lesions administered orally at a dose 12.5 mg/kg per day.; assay type: ADME, organism-based; parameters: route oral; details: mouse, in vivo, po; in short: as §1
Human alphaherpesvirus 1 [15] = test: Efficacy was evaluated against Systemic HSV-1 infection in mice at a daily dose of 50 mg/kg administered orally.; assay type: ADME, organism-based; parameters: dose 50 mg/kg; details: mouse, in vivo, po; in short: as §3
Human alphaherpesvirus 1 [16] = test: Efficacy was evaluated against Systemic HSV-1 infection in mice at a daily dose of 3.1 mg/kg administered orally.; assay type: ADME, organism-based; parameters: dose 3.1 mg/kg; details: mouse, in vivo, po; in short: as §3
Human betaherpesvirus 5 [17] = test: In vitro anti viral activity tested against HCMV(AD169) virus on MRC-5 cell monolayers; 20-25; assay type: functional; details: Human betaherpesvirus 5, MRC5; read-out: ED50 (the source's name)
In short: (§4)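 MRC-5 monolayers were infected with HCMV AD169 for 1 h at 37 °C. Compound diluted in maintenance medium was then added and incubation continued for 7 days at 37 °C. Monolayers were stained and plaques counted. ED50 is the concentration reducing plaque number by 50%.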

Human alphaherpesvirus 1 [18] = test: Efficacy was evaluated against Systemic HSV-1 infection in mice at a daily dose of 12.5 mg/kg administered subcutaneously; Tested mice 10; assay type: organism-based; parameters: dose 12.5 mg/kg, route subcutaneous; details: mouse, in vivo, sc
In short: (§5)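 ICR/Ha mice (10–20 g, mixed sex) were infected intraperitoneally with 50–100 LD50 of HSV-1 Schooler. Subcutaneous dosing of 0.1 mL twice daily for 4 days started immediately after infection. Groups were of about 10 mice. Survival was recorded daily for 15 days and reported as survivors/total and mean survival time (95% CI). Transformed survival times were compared with placebo-treated infected mice (p < 0.05).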

Human alphaherpesvirus 1 [19] = test: Efficacy was evaluated against Systemic HSV-1 infection in mice at a daily dose of 3.1 mg/kg administered subcutaneously.; assay type: ADME, organism-based; parameters: dose 3.1 mg/kg, route subcutaneous; details: mouse, in vivo, sc; in short: as §5
Human alphaherpesvirus 1 [20] = test: Efficacy was evaluated against Systemic HSV-1 infection in mice at a daily dose of 3.1 mg/kg administered subcutaneously; Tested mice 10; assay type: ADME, organism-based; parameters: dose 3.1 mg/kg, route subcutaneous; details: mouse, in vivo, sc; in short: as §5
Mus musculus = test: Efficacy was evaluated against Systemic HSV-1 infection in mice at a daily dose of 12.5 mg/kg administered subcutaneously.; assay type: ADME, organism-based; parameters: dose 12.5 mg/kg, route subcutaneous; details: in vivo, sc; in short: as §5
Human alphaherpesvirus 2 [21] = test: In vitro anti viral activity tested against HSV-2(Curtis) virus on Rabbit kidney cell cultures; 3-6; assay type: functional; details: Human alphaherpesvirus 2, kidney; read-out: ED50 (the source's name); in short: as §2
Human alphaherpesvirus 1 [22] = test: Efficacy was evaluated against Systemic HSV-1 infection in mice at a daily dose of 0.8 mg/kg administered subcutaneously.; assay type: ADME, organism-based; parameters: dose 0.8 mg/kg, route subcutaneous; details: mouse, in vivo, sc; in short: as §5
Human alphaherpesvirus 1 [23] = test: Efficacy was evaluated against Systemic HSV-1 infection in mice at a daily dose of 0.8 mg/kg administered subcutaneously; Tested mice 10; assay type: organism-based; parameters: dose 0.8 mg/kg, route subcutaneous; details: mouse, in vivo, sc; in short: as §5
Human betaherpesvirus 5 [24] = test: In vitro anti viral activity tested against HCMV(AD169) virus on MRC-5 cell monolayers; 0.4-1.6; assay type: functional; details: Human betaherpesvirus 5, MRC5; read-out: ED50 (the source's name); in short: as §4
Human alphaherpesvirus 3 = test: In vitro anti viral activity tested against VZV(KMcC) virus on MRC-5 cell monolayers; 1-2; assay type: functional; details: Human alphaherpesvirus 3, MRC5; read-out: ED50 (the source's name)

## Nc1nc2c(ncn2COCCO)c(=O)[nH]1 [ACYCLOVIR]
Human alphaherpesvirus 1 [1]
  Inhibition: 85%
Human alphaherpesvirus 1 [2]
  Mice with lesions: 8
Human alphaherpesvirus 1 [3]
  Mice with lesions: 6
Human alphaherpesvirus 1 [4]
  Average lesion score: 3.75
Human alphaherpesvirus 2 [5]
  EC50: 1 µg/mL (≈ 4.44 µM)
Human alphaherpesvirus 1 [6]
  Survivors: 2
Human alphaherpesvirus 1 [7]
  Mice with lesions: 10
Human alphaherpesvirus 1 [8]
  Survivors: 1
Human alphaherpesvirus 1 [9]
  Average lesion score: 1.45
Human alphaherpesvirus 1 [10]
  EC50: 1 µg/mL (≈ 4.44 µM)
[11]
  Inhibition: 34%
Human alphaherpesvirus 1 [12]
  Survivors: 0
Human alphaherpesvirus 1 [13]
  Average survival: 7.6 days
Human alphaherpesvirus 1 [14]
  Average lesion score: 2.95
Human alphaherpesvirus 1 [15]
  Average survival: 8.7 days
Human alphaherpesvirus 1 [16]
  Average survival: 6.5 days
Human betaherpesvirus 5 [17]
  EC50: 20 µg/mL (≈ 88.8 µM)

## Nc1nc2c(ncn2COC(CO)CO)c(=O)[nH]1 [GANCICLOVIR]
Human alphaherpesvirus 1 [1]
  Inhibition: 55%
Human alphaherpesvirus 1 [18]
  Survivors: 7
Human alphaherpesvirus 1 [19]
  Average survival: 12.6 days
Human alphaherpesvirus 1 [20]
  Survivors: 5
Mus musculus
  Average survival: 14.6 days
Human alphaherpesvirus 1 [10]
  EC50: 1 µg/mL (≈ 3.92 µM)
Human alphaherpesvirus 2 [21]
  EC50: 3 µg/mL (≈ 11.8 µM)
[11]
  Inhibition: 13%
Human alphaherpesvirus 1 [22]
  Average survival: 9.8 days
Human alphaherpesvirus 1 [23]
  Survivors: 3
Human betaherpesvirus 5 [24]
  EC50: 0.4 µg/mL (≈ 1.57 µM)
Human alphaherpesvirus 3
  EC50: 1 µg/mL (≈ 3.92 µM)
